Series [1] deals with Root. Nature of the series: Induction of caffeic acid accumulation in Pisum sativum (pea) roots at 69 uM added to nutrient medium measured 5 to 15 days post onset of compound treatment by HPLC method. It counts as functional. To be noted: Lathyrus oleraceus. The gist of the method: (§1)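 Compound was added to the nutrient solution of 12-day-old pea plants (cv. Snap Sugar Boys), renewed every 3 days at pH 6–7. Leaves or roots were sampled at 0, 1, 3, 7, 10 and 15 days. Values are mean ± standard error, n = 5 single plants. One-way ANOVA with Fisher test versus untreated controls on each day, p < 0.05.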

The test system of series [2] is Leaf. Briefly: Induction of sinapic acid accumulation in Pisum sativum (pea) leaves at 69 uM added to nutrient medium measured 5 to 15 days post onset of compound treatment by HPLC method. To be noted: Lathyrus oleraceus. It counts as functional. The gist of the method: as §1
For series [3], the system named is Root. Nature of the series: Induction of ferulic acid accumulation in Pisum sativum (pea) roots at 69 uM added to nutrient medium measured 5 to 15 days post onset of compound treatment by HPLC method. The series is classed as functional. To be noted: Lathyrus oleraceus. An outline of the steps: as §1
The test system of series [4] is Root. Briefly: Increase in lignin content in Pisum sativum (pea) roots at 69 uM added to nutrient medium measured 10 days post onset of compound treatment. It counts as functional. To be noted: Lathyrus oleraceus. The gist of the method:
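Compound was added to the nutrient solution of 12-day-old pea plants (cv. Snap Sugar Boys). Solution was renewed every 3 days at pH 6–7. Lignin was measured in roots from plants sampled on set days up to day 15.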

The test system of series [5] is Leaf. Briefly: Induction of caffeic acid accumulation in Pisum sativum (pea) leaves at 69 uM added to nutrient medium measured 5 to 15 days post onset of compound treatment by HPLC method. The series is classed as functional. To be noted: Lathyrus oleraceus. The gist of the method: as §1
The test system of series [6] is Leaf. Briefly: Induction of ferulic acid accumulation in Pisum sativum (pea) leaves at 69 uM added to nutrient medium measured 5 to 15 days post onset of compound treatment by HPLC method. To be noted: Lathyrus oleraceus. It counts as functional. An outline of the steps: as §1
Series [7] relates to Pisum sativum. Briefly: Growth inhibition in Pisum sativum (pea) at 69 uM added to nutrient medium measured 22 to 23 days post onset of compound treatment. It counts as functional, organism-based. To be noted: Lathyrus oleraceus. An outline of the steps: (§2)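 Pea (cv. Snap Sugar Boys) grown hydroponically. Compound added to the nutrient solution at 12 days old. Solution was renewed every 3 days, with pH held between 6 and 7. Plants were followed over the treatment period.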

The test system of series [8] is Root. Nature of the series: Induction of p-coumaric acid accumulation in Pisum sativum (pea) roots at 69 uM added to nutrient medium measured 5 to 15 days post onset of compound treatment by HPLC method. It counts as functional. To be noted: Lathyrus oleraceus. An outline of the steps: as §1
For series [9], the system named is Root. Nature of the series: Reduction in sinapic acid accumulation in Pisum sativum (pea) roots at 69 uM added to nutrient medium measured 3 to 10 days post onset of compound treatment by HPLC method. It counts as functional. To be noted: Lathyrus oleraceus. An outline of the steps:
as §1

For series [10], the system named is Leaf. Nature of the series: Induction of p-coumaric acid accumulation in Pisum sativum (pea) leaves at 69 uM added to nutrient medium measured 5 to 15 days post onset of compound treatment by HPLC method. It counts as functional. To be noted: Lathyrus oleraceus. The gist of the method:
as §1

For series [11], the system named is Root. Briefly: Induction of PAL activity in Pisum sativum (pea) roots at 69 uM added to nutrient medium measured 5 to 15 days post onset of compound treatment. To be noted: Lathyrus oleraceus. The series is classed as functional. The gist of the method:
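Roots were taken from 12-day-old pea plants (cv. Snap Sugar Boys) treated via nutrient solution, renewed every 3 days at pH 6–7. For PAL activity, extracts were not filtered on Sephadex G-25. Reaction ran 1 h at 37 °C, then HCl was added and the mixture was centrifuged at 5000g for 5 min.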

Series [12] has as its system Root. Briefly: Induction of DAHPS enzyme expression in Pisum sativum (pea) roots at 69 uM added to nutrient medium measured 5 to 15 days post onset of compound treatment by immunoblot. To be noted: Lathyrus oleraceus. The series is classed as functional. The gist of the method: (§3)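 Roots were taken from pea plants (cv. Snap Sugar Boys) treated via nutrient solution from 12 days old, with the solution renewed every 3 days. Samples were taken at days 3, 7, 10 and 15.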

Series [13] relates to Root. Briefly: Induction of ferulic acid accumulation in Pisum sativum (pea) roots at 28 nM added to nutrient medium measured 5 to 15 days post onset of compound treatment by HPLC method. It counts as functional. To be noted: Lathyrus oleraceus. An outline of the steps:
as §1

The subject of series [14] is Root. Nature of the series: Reduction in sinapic acid accumulation in Pisum sativum (pea) roots at 28 nM added to nutrient medium measured 3 to 10 days post onset of compound treatment by HPLC method. To be noted: Lathyrus oleraceus. The series is classed as functional. An outline of the steps: as §1
The subject of series [15] is Root. Nature of the series: Induction of p-coumaric acid accumulation in Pisum sativum (pea) roots at 28 nM added to nutrient medium measured 5 to 15 days post onset of compound treatment by HPLC method. To be noted: Lathyrus oleraceus. The series is classed as functional. An outline of the steps:
as §1

The test system of series [16] is Root. Nature of the series: Induction of DAHPS enzyme expression in Pisum sativum (pea) roots at 28 nM added to nutrient medium measured 5 to 15 days post onset of compound treatment by immunoblot. The series is classed as functional. To be noted: Lathyrus oleraceus. The gist of the method:
as §3
(In western blotting, separated proteins are transferred to a membrane and probed.)

The subject of series [17] is Root. Nature of the series: Induction of caffeic acid accumulation in Pisum sativum (pea) roots at 28 nM added to nutrient medium measured 5 to 15 days post onset of compound treatment by HPLC method. It counts as functional. To be noted: Lathyrus oleraceus. An outline of the steps:
as §1

The subject of series [18] is Leaf. Briefly: Induction of sinapic acid accumulation in Pisum sativum (pea) leaves at 28 nM added to nutrient medium measured 5 to 15 days post onset of compound treatment by HPLC method. It counts as functional. To be noted: Lathyrus oleraceus. The gist of the method: as §1
Series [19] deals with Leaf. Briefly: Induction of ferulic acid accumulation in Pisum sativum (pea) leaves at 28 nM added to nutrient medium measured 5 to 15 days post onset of compound treatment by HPLC method. The series is classed as functional. To be noted: Lathyrus oleraceus. The gist of the method:
as §1

Series [20] relates to Leaf. Briefly: Induction of caffeic acid accumulation in Pisum sativum (pea) leaves at 28 nM added to nutrient medium measured 5 to 15 days post onset of compound treatment by HPLC method. The series is classed as functional. To be noted: Lathyrus oleraceus. The gist of the method: as §1
Series [21] concerns Leaf. Nature of the series: Induction of p-coumaric acid accumulation in Pisum sativum (pea) leaves at 28 nM added to nutrient medium measured 5 to 15 days post onset of compound treatment by HPLC method. It counts as functional. To be noted: Lathyrus oleraceus. The gist of the method: as §1
Series [22] concerns Pisum sativum. Nature of the series: Growth inhibition in Pisum sativum (pea) at 28 nM added to nutrient medium measured 22 to 23 days post onset of compound treatment. The series is classed as functional, organism-based. To be noted: Lathyrus oleraceus. The gist of the method: as §2
In series [23] the test system is Root. Nature of the series: Drug level in Pisum sativum (pea) roots at 1 mM added to nutrient medium measured 5 to 15 days post onset of compound treatment by HPLC method. To be noted: lathyrus oleraceus, 1000 µM. The series is classed as ADME. The gist of the method: (§4)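 Pea (Pisum sativum cv. Snap Sugar Boys) plants were grown in nutrient solution. At 12 days old, 1 mM phenolic acid was added to the solution. The solution was replaced every 3 days and kept at pH 6–7. Samples were collected at 0, 1, 3, 7, 10 and 15 days. Untreated plants were controls. One-way ANOVA with Fisher test, p < 0.05.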

Series [24] relates to Root. Nature of the series: Induction of ADH protein enzyme expression in Pisum sativum (pea) roots at 1 mM added to nutrient medium measured 5 to 15 days post onset of compound treatment by immunoblot. To be noted: Lathyrus oleraceus. The series is classed as functional. The gist of the method:
as §4

Series [25] concerns Pisum sativum. Nature of the series: Growth inhibition in Pisum sativum (pea) assessed as shoot growth arrest at 1 mM added to nutrient medium measured within 10 days post onset of compound treatment. It counts as functional, organism-based. To be noted: Lathyrus oleraceus. An outline of the steps: as §4
Series [26] concerns Leaf. Nature of the series: Drug level in Pisum sativum (pea) leaves at 1 mM added to nutrient medium measured 5 to 15 days post onset of compound treatment by HPLC method. The series is classed as ADME. To be noted: lathyrus oleraceus, 1000 µM. The gist of the method: as §4
Series [27] deals with Root. Briefly: Effect on starch content in Pisum sativum (pea) roots at 1 mM added to nutrient medium measured 5 to 15 days post onset of compound treatment by capillary electrophoresis method. The series is classed as functional. To be noted: Lathyrus oleraceus. The gist of the method: as §4
In series [28] the test system is Leaf. Briefly: Increase in quinate content in Pisum sativum (pea) leaves at 1 mM added to nutrient medium measured 5 to 15 days post onset of compound treatment by ion chromatography. The series is classed as functional. To be noted: Lathyrus oleraceus. An outline of the steps:
as §4

Series [29] concerns Pisum sativum. Nature of the series: Growth inhibition in Pisum sativum (pea) assessed as root elongation arrest at 1 mM added to nutrient medium measured within 1 day post onset of compound treatment. The series is classed as functional, organism-based. To be noted: Lathyrus oleraceus. The gist of the method: as §4
Series [30] concerns Root. Briefly: Effect on sucrose content in Pisum sativum (pea) roots at 1 mM added to nutrient medium measured 5 to 15 days post onset of compound treatment by capillary electrophoresis method. To be noted: Lathyrus oleraceus. It counts as functional. An outline of the steps:
as §4

Series [31] has as its system Root. Nature of the series: Induction of PDC protein expression in Pisum sativum (pea) roots at 1 mM added to nutrient medium measured 5 to 15 days post onset of compound treatment by immunoblot. It counts as functional. To be noted: Lathyrus oleraceus. The gist of the method:
as §4

The subject of series [32] is Leaf. Nature of the series: Increase in starch content in Pisum sativum (pea) leaves at 1 mM added to nutrient medium measured 5 to 15 days post onset of compound treatment by capillary electrophoresis method. It counts as functional. To be noted: Lathyrus oleraceus. The gist of the method:
as §4

Series [33] concerns Root. Nature of the series: Reduction in PAL activity in Pisum sativum (pea) roots at 1 MM added to nutrient medium measured 7 days post onset of compound treatment. The series is classed as functional. Details: dose or concentration left out as unconfirmed. To be noted: Lathyrus oleraceus. An outline of the steps: as §4
Series [34] relates to Root. Nature of the series: Increase in lignin content in Pisum sativum (pea) roots at 1 mM added to nutrient medium measured 5 to 15 days post onset of compound treatment. It counts as functional. To be noted: Lathyrus oleraceus. An outline of the steps:
as §4

These results are taken from ChEMBL document CHEMBL3045143, “Role of exogenously supplied ferulic and p-coumaric acids in mimicking the mode of action of acetolactate synthase inhibiting herbicides” (J Agric Food Chem, 2011).

Each structure is given as a SMILES string. Calls of active or inactive are those of the source. The calls are words filed in the database; no cut-off is given here.

Take `CCc1cnc(C2=NC(C)(C(C)C)C(=O)N2)c(C(=O)O)c1` (centres undefined): the result with Root [1], in the series with Leaf [2], in the series on Root [3], with Root [4], with Leaf [5] and in the series with Leaf [6] was Active. For the same molecule, the result in the series with Root [8], in the series with Root [9], in the series on Leaf [10] and in the series with Root [12] was Active. Also, the “growth inhibition (GI)” value with Pisum sativum [7] is “Active”. Further, in the series on Root [11], the outcome was inactive.
For `COc1nc(C)nc(NC(=O)NS(=O)(=O)c2ccccc2Cl)n1`, the outcome in the series with Root [13], with Root [14], in the series with Root [15], with Root [16], with Root [17] and with Leaf [18] was Active. Further, the result in the series with Leaf [19], in the series with Leaf [20] and in the series with Leaf [21] was Active. The “growth inhibition (GI)” value in the series on Pisum sativum [22] was “Active”.
In the case of `O=C(O)/C=C/c1ccc(O)cc1` [COUMARIC ACID], the Drug uptake entry in the series on Root [23] and in the series with Leaf [26] was “Active” in each case. Moreover, the outcome in the series with Root [24], in the series on Pisum sativum [25], in the series with Leaf [28], in the series on Pisum sativum [29], in the series with Root [31] and in the series with Leaf [32] was Active. In addition, the result in the series with Root [27] and in the series on Root [30] was inactive.
Regarding `COc1cc(/C=C/C(=O)O)ccc1O` [FERULATE], the Drug uptake result in the series with Root [23] and in the series on Leaf [26] was “Active” each time. For the same molecule, the outcome in the series with Root [24], in the series with Pisum sativum [25], with Leaf [28], in the series with Pisum sativum [29], with Root [33] and in the series with Root [34] was Active. Moreover, the result in the series with Root [31] and in the series with Leaf [32] was Active. For the same molecule, the result in the series with Root [27] and with Root [30] was inactive.
